PG9 binder = small molecules binding HIV-1 gp120 antibody PG9 | TR-FRET gp120-PG9 antibody binding | inhibition, % at 6.7 µM | 360,000 tested, 0.43% active | AID 624416; in the data active = inhibition above about 8.5%
NR2E3 ag-1 = activates human photoreceptor nuclear receptor NR2E3; Q9Y5X4; GST-NR2E3/biotin-RetCOR TR-FRET, 1536-well; inhibition of corepressor binding, % at 4.78 µM; 320,000 tested, 0.12% active;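 active = percent inhibition above the cutoff of mean plus 3 SD of all tested compounds, set per screening campaign, cut at about 20% in these data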;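 also: 0% = DMSO wells and 100% = biotin wells as full block of FRET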
Target sequence (Q9Y5X4 whole entry, looked up): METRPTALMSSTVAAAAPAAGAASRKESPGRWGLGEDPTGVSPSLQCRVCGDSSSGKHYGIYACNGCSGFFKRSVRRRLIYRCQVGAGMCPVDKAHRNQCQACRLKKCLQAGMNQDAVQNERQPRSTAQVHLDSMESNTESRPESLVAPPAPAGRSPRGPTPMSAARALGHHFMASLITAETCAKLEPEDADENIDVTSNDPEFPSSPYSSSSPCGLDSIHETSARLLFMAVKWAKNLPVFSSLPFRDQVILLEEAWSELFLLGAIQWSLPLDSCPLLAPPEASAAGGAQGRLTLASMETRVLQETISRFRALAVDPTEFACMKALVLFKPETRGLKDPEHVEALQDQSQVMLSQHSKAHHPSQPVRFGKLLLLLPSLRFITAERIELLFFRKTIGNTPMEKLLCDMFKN
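System: GST-tagged NR2E3 plus biotinylated RetCOR corepressor; Buffer or medium: pH 7.5 Tris-based buffer; Probe or stimulus: RetCOR corepressor, biotinylated, 7 nM; Doses: compound at 4.8 µM, single dose; Schedule: 5 h incubation at 4 °C; Technique: time-resolved FRET; Evaluation: percent inhibition of TR-FRET ratio; Replication: one well per compound, singlicate testing.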
MC4R ag barr = agonists of human melanocortin 4 receptor (MC4R) beta-arrestin. P32245. U2OS MC4R beta-arrestin complementation, luminescence; percent of melanotan II response, DMSO zero. activation, % at 8.9 µM. 360,000 tested, 0.98% active. AID 540308;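 active = activation above a per-plate cutoff, the mean activation of sample wells on that plate plus 3 SD, cut at about 8% in these data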
Target sequence (P32245 whole entry, looked up): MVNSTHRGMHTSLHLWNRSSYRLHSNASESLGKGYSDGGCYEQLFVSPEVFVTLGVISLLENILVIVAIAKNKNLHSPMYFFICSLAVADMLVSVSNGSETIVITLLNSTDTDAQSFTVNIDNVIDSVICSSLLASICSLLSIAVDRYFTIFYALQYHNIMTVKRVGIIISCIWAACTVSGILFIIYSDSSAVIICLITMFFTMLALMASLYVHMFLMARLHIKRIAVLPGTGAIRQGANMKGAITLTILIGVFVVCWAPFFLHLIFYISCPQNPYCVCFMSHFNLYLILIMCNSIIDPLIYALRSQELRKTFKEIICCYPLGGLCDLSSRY
NR1D1 modulator = modulates human Rev-erb alpha binding to DNA; 370,000 tested, 0.79% active; activity, % at 10 µM; AID 1259318; P20393; Rev-erbα–FITC-DNA binding, fluorescence polarization, 90 min;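 active = activity above about 14%, limit read from the data; passing the limit was not always enough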;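 also: 0% = DMSO wells with 35 nM protein and 100% = DMSO wells with 750 nM protein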
MC4R antagonist = human MC4R antagonism in cAMP assay | inhibition, % at 6.5 µM | P32245 | MC4R-expressing cells, MTII-stimulated cAMP, LANCE TR-FRET | 360,000 tested, 0.48% active;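 active = inhibition above its plate's cutoff, the mean of tested wells on that plate plus 3 SD, cut at about 29% in these data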;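 also: 0% = Melanotan II alone and 100% = Melanotan II plus saturating MCL0020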
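System: U2OS cells stably expressing human melanocortin 4 receptor (MC4R). Reagent: Melanotan II challenge after compound preincubation. Doses: 6.5 µM. Times: 30-min compound, 1-h challenge, 1-h detection, room temperature. Measured by: TR-FRET with Eu-cAMP and labeled anti-cAMP, 671 nm. Replicates: singlicate.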
NR2E3 ag-2 = human photoreceptor-specific nuclear receptor agonism | inhibition of corepressor binding, % at 3.98 µM | 360,000 tested, 0.35% active | CHO-S Gal4-NCOR/VP16-NR2E3 two-hybrid, luciferase | Q9Y5X4;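 active = inhibition above the mean of all tested compounds plus 3 SD, cut at about 70% in these data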;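 also: 0% = DMSO with NR2E3 transfected cells and 100% = cells lacking NR2E3 construct; higher means lower luciferase signal from less NR2E3 corepressor binding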
MC4R barr conf = human MC4R beta-arrestin agonism confirmation | shares compounds with MC4R ag barr | U2OS MC4R beta-arrestin recruitment, luminescence; scaled DMSO 0%, Melanotan II 100% | activation, % at 8.9 µM | 2,400 tested, 31% active | AID 602192;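 active = mean activation across replicates above the hit cutoff set in the earlier primary screen, cut at about 8% in these data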
MOR DOR agonist = counter-screen for MC4R agonists: agonists of mu-delta opioid heterodimer. shares compounds with MC4R ag barr. U2OS PathHunter beta-arrestin, beta-gal luminescence; percent of deltorphin B response, DMSO zero. activation, % at 9.2 µM. 2,400 tested, 5.8% active. AID 602194;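 active = mean activation across replicates exceeds the hit threshold derived in the earlier primary screen, cut at about 18% in these data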;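 also: 100% = deltorphin B at 0.9 µM final and 0% = DMSO alone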
PG9 bind confirm = PG9 antibody binding, confirmed | 1,500 tested, 90% active | inhibition, % at 6.7 µM | TR-FRET PG9 antibody binding, biochemical | AID 651571 | shares compounds with PG9 binder; in the data active = inhibition above about 9%
PGV04 counter = PGV04 control antibody binding, counter-screen; shares compounds with PG9 binder; TR-FRET PGV04 antibody-gp120 binding, biochemical; AID 651604; inhibition, % at 6.7 µM; 1,500 tested, 95% active; in the data active = inhibition above about 9.5%
PG9 bind DR = small molecules binding HIV-1 gp120 antibody PG9. TR-FRET PG9 antibody-gp120 binding inhibition. 95 tested, under 10 active. shares compounds with PG9 binder. IC50, µM; in the data active = IC50 below about 10 µM
PGV04 binding DR = binds control antibody PGV04 in PG9 counter-screen; shares compounds with PG9 binder; TR-FRET binding to control antibody PGV04; IC50, µM; 95 tested, 20% active; AID 651937
PG126 DR counter = PG126 binding, dose response counter-screen. shares compounds with PG9 binder. TR-FRET binding to antibody PG126, counterscreen. IC50, µM. 95 tested, 20% active. AID 651939
Starred values were filed as active, the others as inactive. Only some compounds are listed: those with a hit (about 2.7% of all), similar ones and a draw of the others. Rule as the data show it, unless noted: active = IC50 below about 9 µM; inactive = the rest.

What do the screens show for `Cc1cc(C)c2nc(-c3ccccn3)cc(C(=O)Nc3cc(C)on3)c2c1`?
PG9 binder: 17*; NR2E3 ag-1: 1; MC4R ag barr: 16*; NR1D1 modulator: 11; MC4R antagonist: 14; NR2E3 ag-2: -4; MC4R barr conf: 3; MOR DOR agonist: 4; PG9 bind confirm: 19*; PGV04 counter: 27*

How did CSc1ccc(C(=O)NC2CCSc3ccccc32)cc1 (centres undefined) do in these assays?
PG9 binder: 16*; NR2E3 ag-1: 5; MC4R ag barr: 21*; NR1D1 modulator: 1; MC4R antagonist: -4; NR2E3 ag-2: -4; MC4R barr conf: 3; MOR DOR agonist: 6; PG9 bind confirm: 11*; PGV04 counter: 10*; PG9 bind DR: >67; PGV04 binding DR: inactive; PG126 DR counter: inactive

What do the screens show for `Cc1nn(-c2ccccc2)c2sc(C(=O)NNC(=O)COc3cccc4ccccc34)cc12`?
PG9 binder: 10*; NR2E3 ag-1: 5; MC4R ag barr: 25*; NR1D1 modulator: 9; MC4R antagonist: 4; NR2E3 ag-2: -22; MC4R barr conf: 6; MOR DOR agonist: 4; PG9 bind confirm: 11*; PGV04 counter: 20*

What do the screens show for `CC(=O)c1cccc(N/C=C\c2nnnn2-c2ccc(F)cc2)c1`?
PG9 binder: 17*; NR2E3 ag-1: -1; MC4R ag barr: 16*; NR1D1 modulator: -11; MC4R antagonist: 2; NR2E3 ag-2: -22; MC4R barr conf: 6; MOR DOR agonist: 3; PG9 bind confirm: 11*; PGV04 counter: 20*

Results for COc1ccc(-c2nsc(SCC(=O)Nc3cc(C)on3)n2)cc1 ?
PG9 binder: 42*; NR2E3 ag-1: -8; MC4R ag barr: 17*; NR1D1 modulator: 13; MC4R antagonist: 6; NR2E3 ag-2: -20; MC4R barr conf: -1; MOR DOR agonist: 7; PG9 bind confirm: 41*; PGV04 counter: 55*

How did COc1ccc(-c2cc(C(F)(F)F)nc(SCC(=O)NCc3cccs3)n2)cc1 do in these assays?
PG9 binder: 13*; NR2E3 ag-1: 4; MC4R ag barr: 16*; NR1D1 modulator: 22; MC4R antagonist: 3; NR2E3 ag-2: -8; MC4R barr conf: -2; MOR DOR agonist: 2; PG9 bind confirm: 8; PGV04 counter: 9

What do the screens show for `O=C(CSc1nc2scc(-c3ccccc3)c2c(=O)[nH]1)Nc1ccccc1`?
PG9 binder: 5; NR2E3 ag-1: 4; MC4R ag barr: -2; NR1D1 modulator: 0; MC4R antagonist: 11; NR2E3 ag-2: -17

What do the screens show for `c1ccc(-c2nc3nonc3c3nc4ccccc4n23)cc1`?
PG9 binder: 1; NR2E3 ag-1: 3; MC4R ag barr: 4; NR1D1 modulator: -5; MC4R antagonist: -1; NR2E3 ag-2: -5

What do the screens show for `COc1ccc(-c2noc(COc3ccc(C)c(C)c3)n2)cc1OC`?
PG9 binder: 1; NR2E3 ag-1: -2; MC4R ag barr: 0; NR1D1 modulator: -2; MC4R antagonist: 3; NR2E3 ag-2: -21

What do the screens show for `O=C(N[C@@H]1C/C=C\C[C@H](CC(=O)N(CCO)Cc2ccccc2)C(=O)NC[C@@H](c2ccccc2)OC1=O)OCC1c2ccccc2-c2ccccc21`?
PG9 binder: 0; MC4R ag barr: 1; NR1D1 modulator: -1; MC4R antagonist: 13; NR2E3 ag-2: -1

What do the screens show for `O=C(CSc1nnc(-c2ccccc2)o1)Nn1cnnc1`?
PG9 binder: -1; NR2E3 ag-1: 1; MC4R ag barr: 3; NR1D1 modulator: -3; MC4R antagonist: -5; NR2E3 ag-2: 6

How did COc1ccccc1/C=C1\SC(=S)N(CCC(=O)Nc2cc(C)on2)C1=O do in these assays?
PG9 binder: -2; NR2E3 ag-1: 4; MC4R ag barr: -1; NR1D1 modulator: -1; MC4R antagonist: 12; NR2E3 ag-2: -8

Results for CN1CCN(C(=O)C2=C[C@@H](c3ccc4c(c3)OCO4)C[C@@H](OCc3ccc(CO)cc3)O2)CC1 ?
PG9 binder: 0; NR2E3 ag-1: -4; MC4R ag barr: 0; NR1D1 modulator: -2; MC4R antagonist: 14; NR2E3 ag-2: -2

Results for Cc1cccc(OCC(=O)Nc2ccc3c(c2)nc(CCN2CCCCC2)n3C)c1 ?
PG9 binder: -2; NR2E3 ag-1: -1; MC4R ag barr: 0; NR1D1 modulator: 1; MC4R antagonist: 10; NR2E3 ag-2: 6

Results for COc1cccc(-c2ccc(C#N)c(SCC(=O)NCc3ccco3)n2)c1 ?
PG9 binder: 11*; NR2E3 ag-1: -4; MC4R ag barr: 19*; NR1D1 modulator: 2; MC4R antagonist: 2; NR2E3 ag-2: -40; MC4R barr conf: -3; MOR DOR agonist: 17; PG9 bind confirm: 20*; PGV04 counter: 36*

How did Cc1ccn2c(NC(=O)c3ccccc3)c(-c3ccccc3)nc2c1 do in these assays?
PG9 binder: -2; NR2E3 ag-1: -1; MC4R ag barr: 0; NR1D1 modulator: 0; MC4R antagonist: 7; NR2E3 ag-2: -8

Results for Cc1ccc2nc(-c3cccc(Cl)c3)c(Cc3ccccc3)n2c1 ?
PG9 binder: 0; NR1D1 modulator: 7; NR2E3 ag-2: -79

How did CCSc1nnc(NC(=O)c2csc3c2CCCC3)s1 do in these assays?
PG9 binder: 9.2*; NR2E3 ag-1: 6; MC4R ag barr: 15*; NR1D1 modulator: 12; MC4R antagonist: 0; NR2E3 ag-2: -20; MC4R barr conf: 27*; MOR DOR agonist: 15; PG9 bind confirm: 24*; PGV04 counter: 38*

Assay outcomes deposited in PubChem by several laboratories.
